What was measured:
[1] = test system: MYCN2 neuroblastoma cells; experiment: Cell viability assay; type: cell-based, human; settings: MTS; for effect on viability of MYCN2 cells: highest concentration tested (1 μM), 24 h exposure
In short: (§1)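 Cells plated overnight in RPMI with 10% heat-inactivated FBS, penicillin (100 U/ml) and streptomycin (100 μg/ml), at 37 °C in humidified 5% CO2. […] MTS read-out by absorbance at 490 nm. Two experiments, each in triplicate wells (n=6); viability averaged relative to untreated cells.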

[2] = test system: SK-N-SH neuroblastoma cells; experiment: Cell viability assay; type: cell-based, human; settings: MTS; for effect on viability of SK-N-SH cells: highest concentration tested (1 μM), 24 h exposure
In short: as §1

[3] = molecular target: 20S constitutive proteasome CT-L (β5) (Homo sapiens, UniProt P20618+P28074); experiment: In vitro proteasome activity assay, constitutive proteasome CT-L activity; type: biochemical
[4] = molecular target: 20S constitutive proteasome C-L (β1) (Homo sapiens, UniProt P28072+Q99436); experiment: In vitro proteasome activity assay, constitutive proteasome C-L activity; type: biochemical
[5] = molecular target: 20S constitutive proteasome T-L (β2) (Homo sapiens, UniProt P49720+Q99436); experiment: In vitro proteasome activity assay, constitutive proteasome T-L activity; type: biochemical
[6] = molecular target: immunoproteasome CT-L (β5) (Homo sapiens, UniProt P20618+P28062); experiment: In vitro proteasome activity assay, immunoproteasome CT-L activity; type: biochemical; settings: for effect on CT-L activity of the immunoproteasome: at ≤10 μM; for change of CT-L activity of the immunoproteasome on inhibition of T-L activity: Fig. S1
[7] = molecular target: immunoproteasome C-L (β1) (Homo sapiens, UniProt P28065); experiment: In vitro proteasome activity assay, immunoproteasome C-L activity; type: biochemical; settings: for effect on C-L activity of the immunoproteasome: at ≤10 μM
[8] = molecular target: immunoproteasome T-L (β2) (Homo sapiens, UniProt P40306+P49720); experiment: In vitro proteasome activity assay, immunoproteasome T-L activity; type: biochemical
[9] = test system: SK-N-Be(2)c neuroblastoma cells; experiment: Cell viability assay; type: cell-based, human; settings: highest concentration tested (1 μM), 24 h exposure, MTS
In short: as §1

Ki [3] | Ki [4] | Ki [5] | Ki [6] | effect on CT-L activity of the immunoproteasome [6] | Ki [7] | effect on C-L activity of the immunoproteasome [7] | Ki [8] | change of CT-L activity of the immunoproteasome on inhibition of T-L activity [6] | SMILES | cytotoxic effect in MYCN2 cells ([1]; at 0.1–1 μM, 24 h) | cytotoxic effect in SK-N-SH cells ([2]; at 0.1–1 μM, 24 h) | effect on viability of MYCN2 cells [1] | effect on viability of SK-N-Be(2)c cells [9] | effect on viability of SK-N-SH cells [2]
 |  |  |  |  |  |  |  |  | CC(C)C[C@H](NC(=O)[C@H](Cc1ccccc1)NC(=O)c1cnccn1)B(O)O [BTZ, bortezomib, reference compound] | strong cytotoxic effects | strong cytotoxic effects |  |  | 
0.28 µM | > 10 µM | 1.76 µM | > 10 µM | no effect | > 10 µM | no effect | 1.39 µM |  | CCCCCCCCCCCCNC(=O)N[C@H](C(=O)N[C@H]1CSCCNC(=O)/C=C/[C@H](C)NC1=O)C(C)C [Compound 1, (S)-2-(3-Dodecylureido)-3-methyl-N-((8S,11R,E)-8-methyl-5,10-dioxo-1-thia-4,9-diazacyclododec-6-en-11-yl)butanamide] |  |  |  |  | 
0.91 µM | > 10 µM | 1.07 µM | > 10 µM | no effect | > 10 µM | no effect | 0.74 µM | stimulate the CT-L activity | CC(C)Cc1ccc([C@H](C)C(=O)N[C@H](C(=O)N[C@H]2CSCCNC(=O)/C=C/[C@H](C)NC2=O)C(C)C)cc1 [Compound 5, (S)-2-((S)-2-(4-Isobutylphenyl)propanamido)-3-methyl-N-((8S,11R,E)-8-methyl-5,10-dioxo-1-thia-4,9-diazacyclododec-6-en-11-yl)butanamide] |  |  | minimal effects | minimal effects | minimal effects
1.22 µM | > 10 µM | 0.92 µM | > 10 µM | no effect | > 10 µM | no effect | 0.75 µM | stimulate the CT-L activity | CC(C)[C@H](NC(=O)c1cnccn1)C(=O)N[C@H]1CSCCNC(=O)/C=C/[C@H](C)NC1=O [Compound 6, N-((S)-3-Methyl-1-(((8S,11R,E)-8-methyl-5,10-dioxo-1-thia-4,9-diazacyclododec-6-en-11-yl)amino)-1-oxobutan-2-yl)pyrazine-2-carboxamide] |  |  | minimal effects | minimal effects | minimal effects

From publication PMC5920785 (Bioorganic & medicinal chemistry, 2017)
